# Bridge positions count the residues as written; N and C are the ends. Square brackets hold non-standard residues; d marks the D form. Ends that are not written are not given here. Peptide text beside a SMILES is read from it. Orn = NCCC[C@H](N)C(=O)O; Mpa = O=C(O)CCS
# Experiments:
# [1] = molecular target: inotocin receptor (not stated (C. fellah or C. japonicus cDNA cloned)); assay: FRET or BRET
# inotocin receptor [2] = assay: Calcium assay; type: cell-based, Camponotus fellah; settings: CHO cells expressing inotocin receptor, Fluo-4 cytosolic calcium
# ants = assay: Effect of injected DMSO on ant survivability; type: in vivo, Camponotus fellah
# [3] = molecular target: T1, oxytocin receptor (human OXTR) (Homo sapiens, UniProt P30559); assay: Calcium assay; type: cell-based
# T1 sequence (P30559 1-389): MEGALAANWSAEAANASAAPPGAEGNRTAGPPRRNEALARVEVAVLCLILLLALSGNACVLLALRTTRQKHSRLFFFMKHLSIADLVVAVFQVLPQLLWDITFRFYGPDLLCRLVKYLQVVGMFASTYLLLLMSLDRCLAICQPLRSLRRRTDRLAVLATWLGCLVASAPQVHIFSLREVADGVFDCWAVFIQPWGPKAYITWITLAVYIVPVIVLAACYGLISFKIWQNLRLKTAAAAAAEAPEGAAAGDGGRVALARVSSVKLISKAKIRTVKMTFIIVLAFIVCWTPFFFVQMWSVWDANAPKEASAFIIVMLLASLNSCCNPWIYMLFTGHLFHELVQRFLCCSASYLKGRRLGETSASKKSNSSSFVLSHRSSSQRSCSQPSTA
# inotocin receptor [4] = assay: TR-FRET; type: binding, Camponotus fellah; settings: 10 nM labeled inotocin ligand, atosiban 1.95 µM to 2 mM
# CYP4G1 expression = assay: CYP4G1 expression; type: in vivo, Camponotus fellah; settings: 24 h
# In short: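 Workers were chilled on ice and injected with 1.5 µL into the abdomen through the intersegmental membrane. Controls received ant saline mixed with water (1:10 for 1 mM, 1:5 for 2 mM). RNA was extracted 24 h post-injection. SYBR qRT-PCR on 200 ng total RNA used ef1a/rp2 references and per-experiment average scaling.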
# [5] = test system: cuticular hydrocarbons (CHCs); assay: Cuticular hydrocarbon quantification after antagonist injection; type: in vivo, Camponotus fellah; settings: injection of 2 mM atosiban
# In short: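 Workers were ice-anesthetized and injected with 1.5 µL into the abdomen through the intersegmental membrane. Dosing was 100 µM test compound in 1% DMSO, or 2 mM of the water-soluble antagonist. Controls were ant saline mixed with the matching solvent (DMSO 1:100; water 1:5). Normal, branched and total cuticular alkanes were then extracted and quantified.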
compound,measurement,setting,value
atosiban (peptide),IC50,[1],58.8 µM
"vasopressin (CYFQNCPRG-NH2; disulfide 1-6 (inferred); ends not checked; UniProt P01185 20-28, looked up)",Activation of inotocin receptor,inotocin receptor [2],not
C[S+](C)[O-] [DMSO],Effect on ant survivability,ants; 1% DMSO,no effect on survivability
same,Effect on ant survivability,ants; 10% DMSO,high lethality
CCOc1ccc(C[C@H]2NC(=O)CCSSC[C@@H](C(=O)N3CCC[C@H]3C(=O)N[C@@H](CCCN)C(=O)NCC(N)=O)NC(=O)[C@H](CC(N)=O)NC(=O)[C@H]([C@@H](C)O)NC(=O)[C@H]([C@@H](C)CC)NC2=O)cc1 [atosiban] ([Mpa][dY](Et)ITNCP[Orn]G-NH2; disulfide 1-6 (inferred)),IC50,[3],0.65 µM
same,"IC50, decrease in FRET ratio (binding between inotocin and inotocin receptor)",inotocin receptor [4],58.8 µM
same,CYP4G1 expression vs control,"CYP4G1 expression; 1 mM injected, P = 0.026",significantly down-regulated
same,CYP4G1 expression vs control,"CYP4G1 expression; 2 mM injected, P = 0.0002",significantly down-regulated
same,Quantity of normal alkanes vs control,[5]; P = 0.008,reduced quantities
same,Total quantity of alkanes vs control,[5]; P = 0.012,significantly lower
same,Quantity of branched alkanes vs control,[5]; P = 0.088,tendency for reduced
